Laboratory results reported in ChEMBL document CHEMBL4130343, “Design, synthesis, and evaluation of benzofuran derivatives as novel anti-pancreatic carcinoma agents via interfering the hypoxia environment by targeting HIF-1α pathway” (Eur J Med Chem, 2017).
pIC50: −log10 of the molar value. The source made the active and inactive calls. The rule behind the calls is not given here.

Columns and labels:
PANC-1 [1] = assay: Induction of apoptosis in human PANC1 cells assessed as viable cells at 2 uM after 24 hrs by annexin V/propidium iodide staining-based flow cytometric method (reference value: 89.5%); type: functional; settings: PANC-1, 24 h, read-out: Activity
[2] = Cmax in rat at 10 mg/kg, ip after 0.083 to 24 hrs by LC-MS/MS method; type: ADME, organism-based; design: dose 10 mg/kg, route intraperitoneal; settings: in vivo
PANC-1 [3] = assay: Induction of apoptosis in human PANC1 assessed as increase in cleaved caspase-9 levels at 0.1 to 1 uM after 24 hrs by Western blot method; type: functional, cell-based
In short: (§1)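 PANC-1 cells were treated with graded compound concentrations for 24 h, then lysed. Proteins were separated by SDS-PAGE and blotted to PVDF. Blots were probed for PARP, cleaved PARP, caspase-3, cleaved caspase-3, caspase-9 and cleaved caspase-9, with GAPDH as loading control, and read by infrared imaging. Bands were quantified by densitometry as ratios normalized to GAPDH.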

PANC-1 [4] = assay: Antitumor activity against human PANC1 cells xenografted in nude mouse assessed as inhibition of tumor weight at 60 mg/kg, ip administered every 2 days for 21 days relative to vehicle-treated control; type: functional; settings: PANC-1, ip
In short: (§2)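 Female nude mice received 1×10^7 PANC-1 cells subcutaneously in the right flank. After 4 weeks, mice bearing tumors averaging 100 mm³ were randomized into five groups. Dosing was 15, 30 or 60 mg/kg i.p. every two days for 21 days. Tumor volume = width² × length/2; tumors were weighed at sacrifice, and body weight was monitored.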

PANC-1 [5] = assay: Induction of apoptosis in human PANC1 assessed as decrease in caspase-3 levels at 0.1 to 1 uM after 24 hrs by Western blot method; type: functional, cell-based; in short: as §1
[6] = AUC (0 to t) in rat at 10 mg/kg, ip after 0.083 to 24 hrs by LC-MS/MS method; type: ADME, organism-based; design: dose 10 mg/kg, time 0.083-24 hr, route intraperitoneal; settings: in vivo
[7] = Half life in rat at 10 mg/kg, po after 0.083 to 24 hrs by LC-MS/MS method; type: ADME, organism-based; settings: in vivo
Mus musculus [8] = assay: Downregulation of VEGF expression in human PANC1 cells xenografted in nude mouse at 15 to 60 mg/kg, ip administered every 2 days for 21 days by immunohistochemical method; type: functional, organism-based
In short: (§3)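 Tumors came from the PANC-1 nude-mouse xenografts dosed at 15, 30 or 60 mg/kg i.p. every two days for 21 days. Tumor sections were stained immunohistochemically with antibodies against CD31, HIF-1α and VEGF.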

[9] = target: Hypoxia-inducible factor 1-alpha (Homo sapiens) (UniProt Q16665); assay: Inhibition of HIF-1alpha in human PANC1 cells assessed as downregulation of VEGF mRNA levels under hypoxia condition after 24 hrs by qRT-PCR method; type: cell-based
In short: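 PANC-1 cells were exposed to hypoxia (1% O₂, 94% N₂, 5% CO₂, 37 °C) for 24 h with compound treatment. VEGF mRNA was measured by real-time qRT-PCR.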

PANC-1 [10] = assay: Induction of apoptosis in human PANC1 cells assessed as early apoptotic cells at 2 uM after 24 hrs by annexin V/propidium iodide staining-based flow cytometric method (reference value: 7.25%); type: functional
Mus musculus [11] = assay: Toxicity in nude mouse xenografted with human PANC1 cells assessed as effect on body weight at 15 to 60 mg/kg, ip administered every 2 days for 21 days measured during compound dosing; type: organism-based; settings: in vivo
In short: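 Female nude mice were implanted s.c. in the right flank with 1×10^7 PANC-1 cells. After 4 weeks, mice with tumours averaging 100 mm³ were randomized into five groups. They were dosed i.p. at 15, 30 or 60 mg/kg every two days for 21 days and monitored for toxicity, tumour growth and body weight.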

HUVEC [12] = assay: Antiangiogenic activity in HUVEC assessed as inhibition of tube formation under hypoxia condition at 0.625 to 2.5 uM after 6 hrs by inverted microscopic method; settings: Homo sapiens
[13] = Oral bioavailability in rat at 10 mg/kg after 0.083 to 24 hrs by LC-MS/MS method; type: ADME, organism-based; settings: in vivo
PANC-1 [14] = assay: Induction of apoptosis in human PANC1 assessed as decrease in caspase-9 levels at 0.1 to 1 uM after 24 hrs by Western blot method; type: functional, cell-based; in short: as §1
BXPC-3 = assay: Antiproliferative activity against human BxPC3 cells after 48 hrs by MTT assay; type: functional, cell-based; settings: BXPC-3, 48 h
In short: (§4)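 Cells were seeded at 5×10^5 cells/mL overnight and exposed to graded compound concentrations for 48 h. MTT (5 mg/mL stock) was added for 4 h at 37 °C, and formazan was dissolved in DMSO. Absorbance was read at 570 nm. IC₅₀ was fitted from the curves; values are mean ± SD, n = 3.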

PANC-1 [15] = assay: Induction of apoptosis in human PANC1 cells assessed as late apoptotic cells at 0.1 uM after 24 hrs by annexin V/propidium iodide staining-based flow cytometric method (reference value: 2.65%); type: functional
HUVEC [16] = assay: Antimigratory activity against HUVEC at 1 uM by wound-healing assay; type: functional, cell-based; settings: Homo sapiens, TDE = time-dependent effect
In short: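 HUVEC monolayers at 90% confluence were switched to serum-free medium and scratched with a pipette tip. Compound was added under hypoxia (1% O₂, 94% N₂, 5% CO₂, 37 °C) in the presence of PANC-1 conditioned medium. Wound closure was imaged by inverted-phase microscope at 12 h and 24 h.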

HCT-116 = assay: Antiproliferative activity against human HCT116 cells after 48 hrs by MTT assay; type: functional, cell-based; settings: HCT-116, 48 h; in short: as §4
[17] = Half life in rat at 10 mg/kg, iv after 0.083 to 24 hrs by LC-MS/MS method; type: ADME, organism-based; settings: in vivo
PANC-1 [18] = assay: Induction of apoptosis in human PANC1 cells assessed as dead cells at 1 uM after 24 hrs by annexin V/propidium iodide staining-based flow cytometric method (reference value: 0.60%); type: functional
PANC-1 [19] = assay: Induction of apoptosis in human PANC1 assessed as increase in cleaved PARP levels at 0.1 to 1 uM after 24 hrs by Western blot method; type: functional, cell-based; in short: as §1
PANC-1 [20] = assay: Antitumor activity against human PANC1 cells xenografted in nude mouse assessed as inhibition of tumor weight at 15 mg/kg, ip administered every 2 days for 21 days relative to vehicle-treated control; type: functional; settings: PANC-1, ip; in short: as §2
[21] = Cmax in rat at 10 mg/kg, iv after 0.083 to 24 hrs by LC-MS/MS method; type: ADME, organism-based; design: dose 10 mg/kg, route intravenous; settings: in vivo
Mus musculus [22] = assay: Effect on HIF-1alpha expression in human PANC1 cells xenografted in nude mouse at 15 to 60 mg/kg, ip administered every 2 days for 21 days by immunohistochemical method; type: functional, organism-based; in short: as §3
PANC-1 [23] = assay: Induction of apoptosis in human PANC1 cells assessed as viable cells at 0.1 uM after 24 hrs by annexin V/propidium iodide staining-based flow cytometric method (reference value: 89.5%); type: functional; settings: PANC-1, 24 h, read-out: Activity
[24] = Cmax in rat at 10 mg/kg, po after 0.083 to 24 hrs by LC-MS/MS method; type: ADME, organism-based; design: dose 10 mg/kg, route oral; settings: in vivo
[25] = Plasma concentration in rat at 10 mg/kg, ip after 36 hrs by LC-MS/MS method; type: ADME, organism-based
In short: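 Rats, n = 6 per group, each given a single 10 mg/kg dose. Blood was collected into heparinized tubes and centrifuged at 4 °C and 8000 rpm for 5 min. Plasma was analysed by LC–MS/MS.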

Hypoxia-inducible factor 1-alpha (Homo sapiens), sequence (Q16665 whole entry, looked up): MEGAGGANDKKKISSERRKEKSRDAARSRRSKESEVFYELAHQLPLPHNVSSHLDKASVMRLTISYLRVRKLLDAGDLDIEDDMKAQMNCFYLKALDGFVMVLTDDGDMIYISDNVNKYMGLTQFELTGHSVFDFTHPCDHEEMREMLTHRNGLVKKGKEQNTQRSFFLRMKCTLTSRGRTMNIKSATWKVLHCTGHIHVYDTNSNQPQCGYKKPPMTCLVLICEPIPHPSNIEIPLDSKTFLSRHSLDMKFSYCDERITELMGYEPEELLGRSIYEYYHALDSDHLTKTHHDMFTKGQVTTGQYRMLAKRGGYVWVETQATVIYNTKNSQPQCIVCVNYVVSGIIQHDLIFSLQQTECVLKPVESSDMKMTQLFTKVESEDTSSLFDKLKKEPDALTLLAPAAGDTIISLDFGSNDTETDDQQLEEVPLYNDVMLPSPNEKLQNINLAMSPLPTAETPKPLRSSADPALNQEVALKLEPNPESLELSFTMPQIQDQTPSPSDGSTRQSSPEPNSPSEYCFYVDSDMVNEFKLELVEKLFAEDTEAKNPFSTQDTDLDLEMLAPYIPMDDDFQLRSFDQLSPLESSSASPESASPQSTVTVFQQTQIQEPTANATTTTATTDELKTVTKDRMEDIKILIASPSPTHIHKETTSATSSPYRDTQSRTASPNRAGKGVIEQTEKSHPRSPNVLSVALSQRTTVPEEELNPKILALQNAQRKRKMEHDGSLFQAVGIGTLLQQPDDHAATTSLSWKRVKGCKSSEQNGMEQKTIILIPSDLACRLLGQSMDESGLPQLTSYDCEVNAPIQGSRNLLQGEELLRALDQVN

Cc1c(C(=O)NC2CCN(C)CC2)oc2ccc(N(Cc3ccc(Br)cc3)S(=O)(=O)c3ccc(Br)cc3)cc12
viability at 2 µM (PANC-1 [1]): 44.7%
Cmax [2]: 549 ng/mL
Activity (PANC-1 [3]): Active
inhibition in vivo at 60 mg/kg (PANC-1 [4]): 75.8%
Activity (PANC-1 [5]): Active
AUC(0-t) [6]: 6220 ng·h/mL
half-life [7]: 6.63 h
Activity (Mus musculus [8]): Active
inhibition [9]: Dose-dependent effect
Activity (PANC-1 [10]): 3.7%
Activity (Mus musculus [11]): Non-Toxic
inhibition (HUVEC [12]): Active
bioavailability [13]: 15%
Activity (PANC-1 [14]): Active
pIC50 (BXPC-3): 6.19
Activity (PANC-1 [15]): 9.3%
inhibition (HUVEC [16]): Tde
pIC50 (HCT-116): 5.74
half-life [17]: 7.68 h
Activity (PANC-1 [18]): 0.2%
Activity (PANC-1 [19]): Active
inhibition in vivo at 15 mg/kg (PANC-1 [20]): 39%
Cmax [21]: 3100 ng/mL
Activity (Mus musculus [22]): inactive
viability at 0.1 µM (PANC-1 [23]): 85.5%
Cmax [24]: 80.6 ng/mL
concentration at 36 h [25]: > 10 ng/mL
